Test results taken from PMC7415440 (Drug Design, Development and Therapy, 2020).

Experiments:
Multiple ascending dose = assay type: in vivo, human
Outline: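 Seven 1 h iv saline infusions every 12 h. Plasma sampled to 12 h after the first dose, predose at 60 and 72 h, then to 96 h; urine collected in 4–12 h intervals after the first and last doses. HPLC-MS/MS with deuterated internal standard; plasma range 10–30,000 ng/mL, urine 50–150,000 ng/mL. Noncompartmental analysis on actual sampling times; AUCτ by trapezoidal rule; CLR as Ae/AUClast.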

[1] = MAD study safety and tolerability assessment; assay type: in vivo, human; conditions: for Number of Subjects with AEs (%) / Number of Subjects with Drug Related AEs (% total): 6 subjects
Outline: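 Double-blind, placebo-controlled trial in healthy Korean males (active:placebo 6:2 per group), infused iv in normal saline over 1 h every 12 h, seven doses over 3.5 days, at 150, 300 or 450 mg. Subjects were in-house days 1–5, with follow-up 8 days after the last dose. Monitoring covered vital signs, 12-lead ECG, clinical labs, physical exams and AEs, with intensity and relationship to drug recorded.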

[2] = Major metabolites in samples of the highest dose groups; assay type: in vivo, human; conditions: 600 mg in SAD and 450 mg in MAD
[3] = rats, 4-week GLP toxicology study; cited from earlier work
tMCAO stroke model = tMCAO stroke model using monkeys; cited from earlier work
stroke animal model = conditions: ref unpublished data on file, Jeil Pharma, Seoul, Korea; cited from earlier work
[4] = multiple iv 150 mg over 1 h every 12 h x7, n=6, mean (SD)
[5] = multiple iv 300 mg over 1 h every 12 h x7, n=6, mean (SD)
[6] = multiple iv 450 mg over 1 h every 12 h x7, n=6, mean (SD)
[7] = multiple iv, all doses 150-450 mg, Total n=18, mean (SD)
[8] = multiple iv doses, n=24, number of subjects [cases]

In the case of `CCOc1cc(CN2CCOCC2)cc2[nH]c(=O)c3c(c12)NCCC3.Cl.Cl.O.O` [JPI-289], the “AUCτ,1st dose” value (Multiple ascending dose; [4]) is reported as 4766.06 (878.28) ng·h/mL, the “AUCτ,ss” value (Multiple ascending dose; [4]) is reported as 7696.21 (1157.59) ng·h/mL and the “Ae,1st dose” value (Multiple ascending dose; [4]) is reported as 3.98 (1.21) mg. For the same molecule, the “Ae,last dose” value (Multiple ascending dose; [4]) was 5.48 (1.64) mg, the “CLR,1st dose” value (Multiple ascending dose; [4]) was 0.84 (0.21) L/h and the “CLR,last dose” value (Multiple ascending dose; [4]) was 0.73 (0.24) L/h. For the same molecule, the CLss (Multiple ascending dose; [4]) was 19.91 (3.37) L/h, the “Cav,ss” value (Multiple ascending dose; [4]) was 641.35 (96.47) ng/mL and the “Cmax,1st dose” value (Multiple ascending dose; [4]) was 1728.17 (353.61) ng/mL. For the same molecule, the “Cmax,ss” value (Multiple ascending dose; [4]) was 2023.47 (460.41) ng/mL, the “Observed AI (accumulation index)” value (Multiple ascending dose; [4]) was 1.64 (0.21) and the “Vd,ss” value (Multiple ascending dose; [4]) was 112.20 (31.78) L. For the same molecule, the Vz (Multiple ascending dose; [4]) was 85.65 (17.01) L, the “t1/2,eff” value (Multiple ascending dose; [4]) was 1.88 (0.13) L and the t1/2z (Multiple ascending dose; [4]) was 2.44 h. For the same molecule, the “AUCτ,1st dose” value (Multiple ascending dose; [5]) was 14,809.79 (2793.29) ng·h/mL, the “AUCτ,ss” value (Multiple ascending dose; [5]) was 22,608.80 (5198.68) ng·h/mL and the “Ae,1st dose” value (Multiple ascending dose; [5]) was 11.74 (3.77) mg. For the same molecule, the “Ae,last dose” value (Multiple ascending dose; [5]) was 13.87 (5.36) mg, the “CLR,1st dose” value (Multiple ascending dose; [5]) was 0.80 (0.25) L/h and the “CLR,last dose” value (Multiple ascending dose; [5]) was 0.61 (0.14) L/h. For the same molecule, the CLss (Multiple ascending dose; [5]) was 13.95 (3.63) L/h, the “Cav,ss” value (Multiple ascending dose; [5]) was 1884.07 (433.23) ng/mL and the “Cmax,1st dose” value (Multiple ascending dose; [5]) was 4747.25 (798.21) ng/mL. For the same molecule, the “Cmax,ss” value (Multiple ascending dose; [5]) was 5658.20 (804.71) ng/mL, the “Observed AI (accumulation index)” value (Multiple ascending dose; [5]) was 1.52 (0.22) and the “Vd,ss” value (Multiple ascending dose; [5]) was 74.92 (11.18) L. For the same molecule, the Vz (Multiple ascending dose; [5]) was 67.95 (11.04) L, the “t1/2,eff” value (Multiple ascending dose; [5]) was 2.46 (0.67) L and the t1/2z (Multiple ascending dose; [5]) was 2.74 h. The “AUCτ,1st dose” value (Multiple ascending dose; [6]) was 28,278.07 (6412.76) ng·h/mL, the “AUCτ,ss” value (Multiple ascending dose; [6]) was 50,840.74 (19,417.91) ng·h/mL and the “Ae,1st dose” value (Multiple ascending dose; [6]) was 25.66 (5.03) mg. The “Ae,last dose” value (Multiple ascending dose; [6]) was 40.71 (20.87) mg, the “CLR,1st dose” value (Multiple ascending dose; [6]) was 0.92 (0.16) L/h and the “CLR,last dose” value (Multiple ascending dose; [6]) was 0.77 (0.22) L/h. The CLss (Multiple ascending dose; [6]) was 9.78 (3.11) L/h, the “Cav,ss” value (Multiple ascending dose; [6]) was 4236.73 (1618.16) ng/mL and the “Cmax,1st dose” value (Multiple ascending dose; [6]) was 8070.98 (1320.10) ng/mL. The “Cmax,ss” value (Multiple ascending dose; [6]) was 11,921.28 (1655.56) ng/mL, the “Observed AI (accumulation index)” value (Multiple ascending dose; [6]) was 1.76 (0.28) and the “Vd,ss” value (Multiple ascending dose; [6]) was 72.06 (8.72) L. For the same molecule, the Vz (Multiple ascending dose; [6]) was 63.02 (8.23) L, the “t1/2,eff” value (Multiple ascending dose; [6]) was 3.05 (0.97) L and the t1/2z (Multiple ascending dose; [6]) was 3.5 h. For the same molecule, the “AUCτ,1st dose” value (Multiple ascending dose; [7]) was 15,951.31 (10,623.66) ng·h/mL, the “AUCτ,ss” value (Multiple ascending dose; [7]) was 27,048.58 (21,404.87) ng·h/mL and the “Ae,1st dose” value (Multiple ascending dose; [7]) was 13.79 (9.86) mg. The “Ae,last dose” value (Multiple ascending dose; [7]) was 20.02 (19.40) mg, the “CLR,1st dose” value (Multiple ascending dose; [7]) was 0.85 (0.20) L/h and the “CLR,last dose” value (Multiple ascending dose; [7]) was 0.70 (0.21) L/h. For the same molecule, the CLss (Multiple ascending dose; [7]) was 14.54 (5.33) L/h, the “Cav,ss” value (Multiple ascending dose; [7]) was 2254.05 (1783.74) ng/mL and the “Cmax,1st dose” value (Multiple ascending dose; [7]) was 4848.80 (2800.32) ng/mL. For the same molecule, the “Cmax,ss” value (Multiple ascending dose; [7]) was 6534.32 (4330.54) ng/mL, the “Observed AI (accumulation index)” value (Multiple ascending dose; [7]) was 1.64 (0.24) and the “Vd,ss” value (Multiple ascending dose; [7]) was 86.39 (26.65) L. The Vz (Multiple ascending dose; [7]) was 72.21 (15.52) L, the “t1/2,eff” value (Multiple ascending dose; [7]) was 2.46 (0.81) L and the t1/2z (Multiple ascending dose; [7]) was 2.89 h. The “intensity of AEs” value ([1]; MAD) was “mild in intensity”, the tolerability ([1]; MAD, dose range 150–450 mg) was “well tolerated” and the “total number of AEs” value ([1]; MAD, in seven subjects) was 12. The “Number of Subjects with AEs (%)” value ([1]; multiple iv doses 150 mg) was 0 (0.0), the “Number of Subjects with Drug Related AEs (% total)” value (shortened to “Number of Subjects … (% total)”) ([1]; multiple iv doses 150 mg) was 0 (0.0) and the “Number of Subjects with AEs (%)” value ([1]; multiple iv doses 300 mg) was 1 (16.7). For the same molecule, the “Number of Subjects … (% total)” value ([1]; multiple iv doses 300 mg) was 1 (16.7), the “Number of Subjects with AEs (%)” value ([1]; multiple iv doses 450 mg) was 5 (83.3) and the “Number of Subjects … (% total)” value ([1]; multiple iv doses 450 mg) was 4 (66.7). For the same molecule, the “Abdominal discomfort, Drug-Related” value [1, 8] was 0 [0], the “Abdominal discomfort, Not Related” value [1, 8] was 1 [1] and the “Abdominal discomfort, Total” value [1, 8] was 1 [1]. For the same molecule, the “Bilirubin total increased, Drug-Related” value [1, 8] was 1 [1], the “Bilirubin total increased, Not Related” value [1, 8] was 0 [0] and the “Bilirubin total increased, Total” value [1, 8] was 1 [1]. The “Diarrhea, Drug-Related” value [1, 8] was 0 [0], the “Diarrhea, Not Related” value [1, 8] was 1 [1] and the “Diarrhea, Total” value [1, 8] was 1 [1]. For the same molecule, the “Dizziness, Drug-Related” value [1, 8] was 2 [2], the “Dizziness, Not Related” value [1, 8] was 0 [0] and the “Dizziness, Total” value [1, 8] was 2 [2]. For the same molecule, the “Fever, Drug-Related” value [1, 8] was 1 [1], the “Fever, Not Related” value [1, 8] was 0 [0] and the “Fever, Total” value [1, 8] was 1 [1]. For the same molecule, the “Headache, Drug-Related” value [1, 8] was 2 [2], the “Headache, Not Related” value [1, 8] was 0 [0] and the “Headache, Total” value [1, 8] was 2 [2]. The “Heart rate increased, Drug-Related” value [1, 8] was 0 [0], the “Heart rate increased, Not Related” value [1, 8] was 0 [0] and the “Heart rate increased, Total” value [1, 8] was 0 [0]. For the same molecule, the “Sinus tachycardia, Drug-Related” value [1, 8] was 1 [1], the “Sinus tachycardia, Not Related” value [1, 8] was 0 [0] and the “Sinus tachycardia, Total” value [1, 8] was 1 [1]. The “Stomatitis, Drug-Related” value [1, 8] was 1 [1], the “Stomatitis, Not Related” value [1, 8] was 0 [0] and the “Stomatitis, Total” value [1, 8] was 1 [1]. For the same molecule, the “Urticaria, Drug-Related” value [1, 8] was 2 [2], the “Urticaria, Not Related” value [1, 8] was 0 [0] and the “Urticaria, Total” value [1, 8] was 2 [2]. The “number of metabolites detected” value [2] was “Twenty-two”, the “no observed adverse event level” value [3] was 40 mg/kg and the “decrease in infarction volume” value (tMCAO stroke model) was 53%. The “time after stroke onset at which treatment showed efficacy” value (stroke animal model) was “more than 10 h”.
